According to ChEMBL document CHEMBL2434893, “Synthesis, DNA binding and anti-leukemic activity of an aminoacyl nucleolipid” (Bioorg Med Chem Lett, 2013):
Activity calls are given as the source filed them. The calls are words filed in the database; no cut-off is given here.

Experiments:
UACC-257 = assay: Cytotoxicity against human UACC257 cells assessed as cell growth at 10 uM after 48 hrs by SRB assay relative to control; format: functional; conditions: UACC-257, 48 h, read-out: Activity
How it was run: (§1)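 Single-dose (10 μM) screen run by the NCI Developmental Therapeutics Program on its 60 human cancer cell line panel. Viability was determined after 48 h incubation with the cells at 37 °C.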

NCI-H522 = assay: Cytotoxicity against human NCI-H522 cells assessed as cell growth at 10 uM after 48 hrs by SRB assay relative to control; format: functional; conditions: NCI-H522, 48 h, read-out: Activity
How it was run: (§2)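 NCI Developmental Therapeutics Program 60-cell-line screen at a single dose of 10 μM. Cells incubated with compound for 48 h at 37 °C before viability determination.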

SNB-19 = assay: Cytotoxicity against human SNB19 cells assessed as cell growth at 10 uM after 48 hrs by SRB assay relative to control; format: functional; conditions: SNB-19, 48 h, read-out: Activity; how it was run: as §1
HCT-15 = assay: Cytotoxicity against human HCT15 cells assessed as cell growth at 10 uM after 48 hrs by SRB assay relative to control; format: functional; conditions: HCT-15, 48 h, read-out: Activity; how it was run: as §2
MDA-MB-468 = assay: Cytotoxicity against human MDA-MB-468 cells assessed as cell growth at 10 uM after 48 hrs by SRB assay relative to control; format: functional; conditions: MDA-MB-468, 48 h, read-out: Activity; how it was run: as §2
OVCAR-4 = assay: Cytotoxicity against human OVCAR4 cells assessed as cell growth at 10 uM after 48 hrs by SRB assay relative to control; format: functional; conditions: OVCAR-4, 48 h, read-out: Activity; how it was run: as §2
RPMI-8226 = assay: Cytotoxicity against human RPMI8226 cells assessed as cell growth at 10 uM after 48 hrs by SRB assay relative to control; format: functional; conditions: RPMI-8226, 48 h, read-out: Activity; how it was run: as §2
DU-145 = assay: Cytotoxicity against human DU145 cells assessed as cell growth at 10 uM after 48 hrs by SRB assay relative to control; format: functional; conditions: DU-145, 48 h, read-out: Activity; how it was run: as §2
T47D = assay: Cytotoxicity against human T47D cells assessed as cell growth at 10 uM after 48 hrs by SRB assay relative to control; format: functional; conditions: read-out: Activity; how it was run: as §1
[1] = Stability in phosphate buffer assessed as formation of guanine-tetraplex structure at 0.2 to 3.9 mM at 25 degC by CD spectrophotometric analysis; format: physicochemical; conditions: 3900 µM
How it was run: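 GRP78 DNA duplex was annealed from complementary single strands in phosphate binding buffer (140 mM KCl, 1 mM MgCl₂, 5 mM Na₂HPO₄, pH 7.2), then titrated with ligand at 0.2–3.9 mM. CD spectra were recorded, and molar ellipticity was followed at the 260–280 nm maximum and the 248 nm minimum.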

SR = assay: Cytotoxicity against human SR cells assessed as cell growth at 10 uM after 48 hrs by SRB assay relative to control; format: functional; conditions: read-out: Activity; how it was run: as §1
[2] = Binding affinity to GRP78 duplex DNA (unknown origin) assessed as change in duplex DNA hyperchromicity at 0.9 to 3.9 mM after 36 hrs by thermal denaturation assay
How it was run: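 Duplex DNA (1.1 μM) annealed from complementary strands in phosphate buffer (140 mM KCl, 1 mM MgCl₂, 5 mM sodium phosphate, pH 7.2), with ligand 0.2–3.9 mM. Melting followed as % hyperchromicity at 260 nm over 5–90 °C. Tm shift measured against native duplex.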

A498 = assay: Cytotoxicity against human A498 cells assessed as cell growth at 10 uM after 48 hrs by SRB assay relative to control; format: functional; conditions: A498, 48 h, read-out: Activity; how it was run: as §2
PC-3 = assay: Cytotoxicity against human PC3 cells assessed as cell growth at 10 uM after 48 hrs by SRB assay relative to control; format: functional; conditions: PC-3, 48 h, read-out: Activity; how it was run: as §2
SF-295 = assay: Cytotoxicity against human SF295 cells assessed as cell growth at 10 uM after 48 hrs by SRB assay relative to control; format: functional; conditions: SF-295, 48 h, read-out: Activity; how it was run: as §2
OVCAR-5 = assay: Cytotoxicity against human OVCAR5 cells assessed as cell growth at 10 uM after 48 hrs by SRB assay relative to control; format: functional; conditions: OVCAR-5, 48 h, read-out: Activity; how it was run: as §2
LOX IMVI = assay: Cytotoxicity against human LOXIMVI cells assessed as cell growth at 10 uM after 48 hrs by SRB assay relative to control; format: functional; conditions: read-out: Activity; how it was run: as §2
[3] = Cytotoxicity against human NCI-ADR-RES cells assessed as cell growth at 10 uM after 48 hrs by SRB assay relative to control; format: functional; conditions: read-out: Activity; how it was run: as §2
HCC 2998 = assay: Cytotoxicity against human HCC2998 cells assessed as cell growth at 10 uM after 48 hrs by SRB assay relative to control; format: functional; conditions: HCC 2998, 48 h, read-out: Activity; how it was run: as §2
Hs-578T = assay: Cytotoxicity against human Hs578T cells assessed as cell growth at 10 uM after 48 hrs by SRB assay relative to control; format: functional; conditions: read-out: Activity; how it was run: as §2
NCI-H460 = assay: Cytotoxicity against human NCI-H460 cells assessed as cell growth at 10 uM after 48 hrs by SRB assay relative to control; format: functional; conditions: NCI-H460, 48 h, read-out: Activity; how it was run: as §2
HCT-116 = assay: Cytotoxicity against human HCT116 cells assessed as cell growth at 10 uM after 48 hrs by SRB assay relative to control; format: functional; conditions: HCT-116, 48 h, read-out: Activity; how it was run: as §2
SNB-75 = assay: Cytotoxicity against human SNB75 cells assessed as cell growth at 10 uM after 48 hrs by SRB assay relative to control; format: functional; conditions: SNB-75, 48 h, read-out: Activity; how it was run: as §1
MDA-MB-231 = assay: Cytotoxicity against human MDA-MB-231 cells assessed as cell growth at 10 uM after 48 hrs by SRB assay relative to control; format: functional; conditions: MDA-MB-231, 48 h, read-out: Activity; how it was run: as §2
MCF7 = assay: Cytotoxicity against human MCF7 cells assessed as cell growth at 10 uM after 48 hrs by SRB assay relative to control; format: functional; conditions: MCF7, 48 h, read-out: Activity; how it was run: as §2
TK-10 = assay: Cytotoxicity against human TK10 cells assessed as cell growth at 10 uM after 48 hrs by SRB assay relative to control; format: functional; conditions: TK-10, 48 h, read-out: Activity; how it was run: as §1
SF-539 = assay: Cytotoxicity against human SF539 cells assessed as cell growth at 10 uM after 48 hrs by SRB assay relative to control; format: functional; conditions: SF-539, 48 h, read-out: Activity; how it was run: as §2
[4] = Binding affinity to GRP78 duplex DNA (unknown origin) at 0.7 mM after 36 hrs by gel shift mobility assay relative to control
How it was run: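 Complementary strands (0.57 μM) annealed in 30% sucrose in TAE buffer (89 mM Tris/acetate, 2.5 mM EDTA, […]), incubated 36 h at 37 °C with ligand at 0, 5, 25, 50, 100 equiv per DNA phosphate (0, 0.2, 0.9, 1.9, 3.9 mM). Run on 24% native PAGE. DNA bands visualized by UV-shadowing at 260 nm. K_D taken from the duplex band ratio with versus without ligand.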

CCCCCCCCCCCCCCCC(=O)O[C@@H]1[C@H](OC(=O)CCCCCCCCCCCCCCC)[C@@H](C(=O)N[C@@H](CCCCN)C(=O)OC)O[C@H]1n1cnc2c(=O)[nH]c(NC(=O)C(C)C)nc21.Cl
growth at 10 µM (UACC-257): 90.1%
growth at 10 µM (NCI-H522): 84.4%
growth at 10 µM (SNB-19): 93.5%
growth at 10 µM (HCT-15): 96.6%
growth at 10 µM (MDA-MB-468): 83.1%
growth at 10 µM (OVCAR-4): 120%
growth at 10 µM (RPMI-8226): 92.5%
growth at 10 µM (DU-145): 107%
growth at 10 µM (T47D): 88.2%
Stability [1]: Stable
growth at 10 µM (SR): 9.69%
Activity [2]: Active
growth at 10 µM (A498): 98.1%
growth at 10 µM (PC-3): 103%
growth at 10 µM (SF-295): 108%
growth at 10 µM (OVCAR-5): 108%
growth at 10 µM (LOX IMVI): 93.5%
growth at 10 µM [3]: 102%
growth at 10 µM (HCC 2998): 101%
growth at 10 µM (Hs-578T): 107%
growth at 10 µM (NCI-H460): 101%
growth at 10 µM (HCT-116): 85.4%
growth at 10 µM (SNB-75): 94.1%
growth at 10 µM (MDA-MB-231): 118%
growth at 10 µM (MCF7): 96.4%
growth at 10 µM (TK-10): 101%
growth at 10 µM (SF-539): 103%
Activity [4]: 50%
